ChEMBL document CHEMBL3608292, “Synthesis and biological evaluation of novel myrtucommulones and structural analogues that target mPGES-1 and 5-lipoxygenase” (Eur J Med Chem, 2015)

How the values were obtained:
Prostaglandin E synthase = biological target: T1, Prostaglandin E synthase (Homo sapiens, UniProt O14684); assay: Inhibition of mPGES-1 in microsomal membranes isolated from interleukin-1beta-stimulated human A549 cells using PGH2 as substrate assessed as PGE2 formation preincubated for 15 mins followed by substrate addition measured after 1 min by RP-HPLC analysis; assay type: cell membranes
T1 sequence (O14684 whole entry): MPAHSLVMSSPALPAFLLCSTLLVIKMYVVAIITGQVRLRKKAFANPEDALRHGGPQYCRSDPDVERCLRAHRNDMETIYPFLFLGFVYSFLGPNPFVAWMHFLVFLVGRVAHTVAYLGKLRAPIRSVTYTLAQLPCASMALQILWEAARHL
Procedure, shortened: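 A549 cells kept 16 h in DMEM with 2% FCS, then 1 ng/ml IL-1β for 72 h. Cells homogenized and sonicated, microsomes obtained by centrifugation at 10,000 × g then 174,000 × g. Microsomes in 0.1 M potassium phosphate pH 7.4 with 2.5 mM glutathione, preincubated 15 min with compound or 0.3% DMSO. 20 µM PGH₂ (final) for 1 min at 4 °C. Stopped with FeCl₂/citric acid containing 11β-PGE₂, solid-phase extraction, RP-HPLC with UV at 195 nm.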

[1] = biological target: T2, Polyunsaturated fatty acid 5-lipoxygenase (Homo sapiens, UniProt P09917); assay: Inhibition of 5-LO in ionophore A23187-stimulated human PMNL using arachidonic acid as substrate assessed as formation of LTB4, 5(S),12(S)-DiHETE, 5-H(p)ETE preincubated for 15 mins followed by substrate and ionophore addition measured after 10 mins by HPLC analysis
T2 sequence (P09917 whole entry): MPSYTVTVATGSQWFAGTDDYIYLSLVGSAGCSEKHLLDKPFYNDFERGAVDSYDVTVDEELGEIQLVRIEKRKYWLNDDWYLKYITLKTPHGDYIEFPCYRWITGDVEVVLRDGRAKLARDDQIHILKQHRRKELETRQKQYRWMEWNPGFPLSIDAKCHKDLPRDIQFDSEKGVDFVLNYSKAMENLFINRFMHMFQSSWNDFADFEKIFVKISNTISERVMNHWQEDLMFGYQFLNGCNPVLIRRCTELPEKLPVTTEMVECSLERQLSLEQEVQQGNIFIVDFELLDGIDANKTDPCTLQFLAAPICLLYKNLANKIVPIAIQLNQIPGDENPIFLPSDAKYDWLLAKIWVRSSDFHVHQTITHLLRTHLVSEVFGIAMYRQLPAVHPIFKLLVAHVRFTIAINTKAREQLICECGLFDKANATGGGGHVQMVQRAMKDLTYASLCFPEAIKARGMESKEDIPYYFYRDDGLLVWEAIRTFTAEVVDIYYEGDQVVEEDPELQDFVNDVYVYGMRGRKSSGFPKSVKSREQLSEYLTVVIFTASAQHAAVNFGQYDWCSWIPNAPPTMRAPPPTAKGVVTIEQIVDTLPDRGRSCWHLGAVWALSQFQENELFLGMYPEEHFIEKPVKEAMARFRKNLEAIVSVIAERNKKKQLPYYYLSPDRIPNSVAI

[2] = biological target: T2, Polyunsaturated fatty acid 5-lipoxygenase; assay: Inhibition of recombinant human 5-LO expressed in Escherichia coli BL21 using arachidonic acid as substrate assessed as formation of all-trans isomer of LTB4, 5-H(P)ETE preincubated for 5 to 10 mins followed by substrate addition measured after 10 mins by HPLC analysis
Jurkat = assay: Cytotoxicity against human Jurkat cells assessed as induction of cell death after 48 hrs by MTT assay; assay type: functional, cell-based
Procedure, shortened: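 Jurkat T cells grown in RPMI 1640 with 10% heat-inactivated FCS, 10 mM HEPES, penicillin/streptomycin at 37 °C, 5% CO₂. Seeded at 2 × 10⁴ per well. Compounds or 0.3% DMSO vehicle added for 48 h. MTT then added until blue staining, cells lysed overnight in 10% SDS/20 mM HCl, absorbance read at 570 nm. Three to four independent experiments.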

[3] = biological target: T3, Polyunsaturated fatty acid 5-lipoxygenase (Homo sapiens) (UniProt P09917); assay: Inhibition of recombinant human 5-LO expressed in Escherichia coli BL21 using arachidonic acid as substrate assessed as remaining activity at 10 uM preincubated for 5 to 10 mins followed by substrate addition measured after 10 mins by HPLC analysis relative to control
T3 sequence (whole entry): T2 sequence (P09917 whole entry)
Procedure, shortened: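 5-LO expressed in E. coli BL21 from pT3-5-LO plasmid at 37 °C, then partially purified. Enzyme with compound held 5–10 min at 4 °C, prewarmed 30 s at 37 °C. Reaction started with 2 mM CaCl₂ plus 20 µM AA, stopped after 10 min at 37 °C with ice-cold methanol. All-trans LTB₄ isomers and 5-H(P)ETE quantified by HPLC. BWA4C used as control.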

[4] = biological target: T3, Polyunsaturated fatty acid 5-lipoxygenase (Homo sapiens); assay: Inhibition of 5-LO in ionophore A23187-stimulated human PMNL using arachidonic acid as substrate assessed as remaining activity at 10 uM preincubated for 15 mins followed by substrate and ionophore addition measured after 10 mins by HPLC analysis relative to control
Procedure, shortened: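 Human PMNL isolated by dextran sedimentation, density-gradient centrifugation and hypotonic erythrocyte lysis. 5 × 10⁶ cells/ml in PBS pH 7.4 with 1 mg/ml glucose and 1 mM CaCl₂. Compounds preincubated 15 min at 37 °C, then ionophore A23187 plus 20 µM AA for 10 min at 37 °C. Stopped with methanol/HCl, PGB₁ internal standard. 5-LO metabolites analysed by HPLC. BWA4C used as control.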

Row | SMILES | IC50 (Prostaglandin E synthase) [nM] | IC50 [1] [nM] | IC50 [2] [µM] | Activity [3] [%] | Activity [4] [%] | EC50 (Jurkat) [µM]
1 | CCCCCC(=O)c1c(O)c(C(CC(C)C)C2=C(O)CC(C)(C)CC2=O)c(O)c(C(CC(C)C)C2=C(O)CC(C)(C)CC2=O)c1O (configuration not stated) | 810 | 7300 | 2.9 | – | – | 13.1
2 | CC(C)C(C1=C(O)c2ccccc2C1=O)c1c(O)c(C(=O)c2ccccc2)c(O)c(C(C2=C(O)c3ccccc3C2=O)C(C)C)c1O (configuration not stated) | – | – | – | – | – | > 30
3 | CC(C)C(=O)c1c(O)c(C(C2=C(O)c3ccccc3C2=O)C(C)C)c(O)c(C(C2=C(O)c3ccccc3C2=O)C(C)C)c1O (configuration not stated) | – | – | 20 | – | – | > 30
4 | CC(C)C(C1=C(O)CC(C)(C)CC1=O)c1c(O)c(C(C2=C(O)CC(C)(C)CC2=O)C(C)C)c(O)c(C(C2=C(O)CC(C)(C)CC2=O)C(C)C)c1O (configuration not stated) | 680 | > 10000 | 2.8 | – | 83.5 | 6.2
5 | CCCCCC(=O)c1c(O)c(C(C2=C(O)CC(C)(C)CC2=O)C(C)C)c(O)c(C(C2=C(O)CC(C)(C)CC2=O)C(C)C)c1O (configuration not stated) | 570 | 2700 | > 10 | 68.7 | – | 3.7
6 | CCCCCC(=O)c1c(O)c([C@H](C2=C(O)C(C)(C)C(=O)C(C)(C)C2=O)C(C)C)c(O)c([C@H](C2=C(O)C(C)(C)C(=O)C(C)(C)C2=O)C(C)C)c1O [MYRTUCOMMULONE F] | 600 | 3100 | 7.5 | – | – | 2.3
7 | CC(C)C(=O)c1c(O)c(C(C2=C(O)c3ccccc3C2=O)c2ccccc2)c(O)c(C(C2=C(O)c3ccccc3C2=O)c2ccccc2)c1O (configuration not stated) | 810 | 1400 | 0.73 | – | – | > 30
8 | CC(C)CC(=O)c1c(O)c(C(C2=C(O)c3ccccc3C2=O)c2ccccc2)c(O)c(C(C2=C(O)c3ccccc3C2=O)c2ccccc2)c1O (configuration not stated) | 650 | 2100 | 1.2 | – | – | > 30
9 | CC(=O)c1c(O)c(C(C2=C(O)CC(C)(C)CC2=O)C(C)C)c(O)c(C(C2=C(O)CC(C)(C)CC2=O)C(C)C)c1O (configuration not stated) | 1100 | 8100 | > 10 | 69.3 | – | 7.5
10 | CC(C)C(=O)c1c(O)cc(O)c(C(C2=C(O)C(C)(C)C(=O)C(C)(C)C2=O)C(C)C)c1O (configuration not stated) | 820 | 8100 | > 10 | 82.5 | – | > 30
11 | CC(C)C(C1=C(O)CC(C)(C)CC1=O)c1c(O)c(C(=O)c2ccccc2)c(O)c(C(C2=C(O)CC(C)(C)CC2=O)C(C)C)c1O (configuration not stated) | 3500 | > 10000 | 8.6 | – | 66.1 | 4.4
12 | O=C1C(C(c2ccccc2)c2c(O)c(C(=O)c3ccccc3)c(O)c(C(C3=C(O)c4ccccc4C3=O)c3ccccc3)c2O)=C(O)c2ccccc21 (configuration not stated) | 480 | 1800 | 3 | – | – | > 30
13 | CC(C)C(=O)c1c2c(c(O)c3c1OC1=C(C(=O)C(C)(C)C(=O)C1(C)C)C3C(C)C)C(C(C)C)C1=C(O2)C(C)(C)C(=O)C(C)(C)C1=O (configuration not stated) | > 10000 | > 10000 | > 10 | 95 | 69.5 | 17.1
14 | CC(C)C(=O)c1c(O)c(C(C2=C(O)CC(C)(C)CC2=O)C(C)C)c(O)c(C(C2=C(O)CC(C)(C)CC2=O)C(C)C)c1O (configuration not stated) | 2100 | 13000 | 25 | – | – | 2
15 | CC(C)C(C1=C(O)C(C)(C)C(=O)C(C)(C)C1=O)c1c(O)c(C(=O)c2ccccc2)c(O)c(C(C2=C(O)C(C)(C)C(=O)C(C)(C)C2=O)C(C)C)c1O (configuration not stated) | 5000 | > 10000 | > 10 | 82.9 | 69.7 | > 30

Now from value to compound, other results behind:

Row | IC50 (Prostaglandin E synthase) [nM] | IC50 [1] [nM] | IC50 [2] [µM] | Activity [3] [%] | Activity [4] [%] | SMILES | EC50 (Jurkat) [µM]
16 | 300 | 1300 | 6.6 | – | – | CCCCCC(=O)c1c(O)c([C@@H](CC(C)C)C2=C(O)C(C)(C)C(=O)C(C)(C)C2=O)c(O)c([C@H](C2=C(O)C(C)(C)C(=O)C(C)(C)C2=O)C(C)C)c1O [MYRTUCOMMULONE H] | 21.9
17 | 6400 | 1600 | 2.5 | – | – | CCCCCC(=O)c1c(O)cc(O)c2c1OC1=C(C(=O)C(C)(C)C(=O)C1(C)C)C2C(C)C (configuration not stated) | 7.4
18 | – | 1300 | 3.1 | – | – | CC(C)CC(=O)c1c(O)c(C(C2=C(O)c3ccccc3C2=O)C(C)C)c(O)c(C(C2=C(O)c3ccccc3C2=O)C(C)C)c1O (configuration not stated) | > 30
19 | 490 | 980 | > 10 | 82.3 | – | CC(C)C(=O)c1c(O)c([C@@H](C2=C(O)C(C)(C)C(=O)C(C)(C)C2=O)C(C)C)c(O)c2c1OC1=C(C(=O)C(C)(C)C(=O)C1(C)C)[C@@H]2C(C)C | 3.4
20 | 290 | 970 | 4.8 | – | – | CC(C)CC(C1=C(O)C(C)(C)C(=O)C(C)(C)C1=O)c1c(O)c(C(=O)C(C)C)c(O)c(C(CC(C)C)C2=C(O)C(C)(C)C(=O)C(C)(C)C2=O)c1O (configuration not stated) | 12.2
21 | – | 1500 | 1.7 | – | – | CCCCCC(=O)c1c(O)c(C(C2=C(O)c3ccccc3C2=O)C(C)C)c(O)c(C(C2=C(O)c3ccccc3C2=O)C(C)C)c1O (configuration not stated) | > 30
22 | 640 | 1800 | 4.6 | – | – | CC(C)CC(=O)c1c(O)cc(O)c(C(CC(C)C)C2=C(O)C(C)(C)C(=O)C(C)(C)C2=O)c1O (configuration not stated) | > 30
23 | 390 | 1600 | > 10 | 72.8 | – | CCCCCC(=O)c1c(O)cc(O)c(C(C2=C(O)C(C)(C)C(=O)C(C)(C)C2=O)C(C)C)c1O (configuration not stated) | > 30
24 | 430 | 690 | 0.46 | – | – | CCCCCC(=O)c1c(O)c(C(C2=C(O)c3ccccc3C2=O)c2ccccc2)c(O)c(C(C2=C(O)c3ccccc3C2=O)c2ccccc2)c1O (configuration not stated) | > 30
25 | 240 | 460 | 3.5 | – | – | CCCCCC(=O)c1c(O)c(C(CC(C)C)C2=C(O)C(C)(C)C(=O)C(C)(C)C2=O)c(O)c(C(CC(C)C)C2=C(O)C(C)(C)C(=O)C(C)(C)C2=O)c1O (configuration not stated) | 23.5
26 | 7900 | 1600 | 6.2 | – | – | CC(C)C(=O)c1c(O)cc(O)c2c1OC1=C(C(=O)C(C)(C)C(=O)C1(C)C)[C@@H]2C(C)C | 8.1
27 | 220 | 660 | 2.7 | – | – | CC(C)CC(=O)c1c(O)c(C(CC(C)C)C2=C(O)C(C)(C)C(=O)C(C)(C)C2=O)c(O)c(C(CC(C)C)C2=C(O)C(C)(C)C(=O)C(C)(C)C2=O)c1O (configuration not stated) | 19.2
28 | 610 | 1300 | > 10 | 66.7 | – | CCCCCC(=O)c1c(O)c(C(C2=C(O)C(C)(C)C(=O)C(C)(C)C2=O)C(C)C)c(O)c2c1OC1=C(C(=O)C(C)(C)C(=O)C1(C)C)C2C(C)C (configuration not stated) | 2.5
